Active and inactive are the calls of the source. The rule behind the calls is not given here.
Legend:
[1] = biological target: Beta-galactosidase (Escherichia coli) (UniProt Q8VNN2); assay: Inhibition of Escherichia coli beta-galactosidase at 1 mM using p-nitrophenyl glycopyranoside preincubated for 5 mins followed by substrate addition measured after 20 mins by visible absorption spectroscopic method relative to control
In short: (§1)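 Test compound at 1 mM in well. Mix: 0.01–0.5 units/mL enzyme plus 10 mM p-nitrophenyl glycopyranoside (aqueous solution), buffered to the enzyme's optimal pH. Enzyme and inhibitor preincubated 5 min at rt. Substrate then added and incubated 20 min at 37 °C. Stopped with sodium borate (pH 9.8). p-Nitrophenolate read at 405 nm. Duplicates averaged.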

[2] = species on record: Bos taurus; assay: Inhibition of bovine kidney alpha-L-fucosidase at 1 mM using p-nitrophenyl glycopyranoside preincubated for 5 mins followed by substrate addition measured after 20 mins by visible absorption spectroscopic method relative to control; in short: as §1
[3] = Inhibition of bovine kidney alpha-L-fucosidase using p-nitrophenyl glycopyranoside preincubated for 5 mins followed by substrate addition measured after 20 mins by visible absorption spectroscopic method; design: species or system Bos taurus
[4] = biological target: Alpha-galactosidase (Coffea arabica) (UniProt Q42656); assay: Inhibition of coffee beans alpha-galactosidase at 1 mM using p-nitrophenyl glycopyranoside preincubated for 5 mins followed by substrate addition measured after 20 mins by visible absorption spectroscopic method relative to control; in short: as §1
[5] = biological target: T1, Beta-galactosidase (Aspergillus oryzae) (UniProt B7VU80); assay: Inhibition of Aspergillus oryzae beta-galactosidase at 1 mM using p-nitrophenyl glycopyranoside preincubated for 5 mins followed by substrate addition measured after 20 mins by visible absorption spectroscopic method relative to control; in short: as §1
T1 sequence (whole entry): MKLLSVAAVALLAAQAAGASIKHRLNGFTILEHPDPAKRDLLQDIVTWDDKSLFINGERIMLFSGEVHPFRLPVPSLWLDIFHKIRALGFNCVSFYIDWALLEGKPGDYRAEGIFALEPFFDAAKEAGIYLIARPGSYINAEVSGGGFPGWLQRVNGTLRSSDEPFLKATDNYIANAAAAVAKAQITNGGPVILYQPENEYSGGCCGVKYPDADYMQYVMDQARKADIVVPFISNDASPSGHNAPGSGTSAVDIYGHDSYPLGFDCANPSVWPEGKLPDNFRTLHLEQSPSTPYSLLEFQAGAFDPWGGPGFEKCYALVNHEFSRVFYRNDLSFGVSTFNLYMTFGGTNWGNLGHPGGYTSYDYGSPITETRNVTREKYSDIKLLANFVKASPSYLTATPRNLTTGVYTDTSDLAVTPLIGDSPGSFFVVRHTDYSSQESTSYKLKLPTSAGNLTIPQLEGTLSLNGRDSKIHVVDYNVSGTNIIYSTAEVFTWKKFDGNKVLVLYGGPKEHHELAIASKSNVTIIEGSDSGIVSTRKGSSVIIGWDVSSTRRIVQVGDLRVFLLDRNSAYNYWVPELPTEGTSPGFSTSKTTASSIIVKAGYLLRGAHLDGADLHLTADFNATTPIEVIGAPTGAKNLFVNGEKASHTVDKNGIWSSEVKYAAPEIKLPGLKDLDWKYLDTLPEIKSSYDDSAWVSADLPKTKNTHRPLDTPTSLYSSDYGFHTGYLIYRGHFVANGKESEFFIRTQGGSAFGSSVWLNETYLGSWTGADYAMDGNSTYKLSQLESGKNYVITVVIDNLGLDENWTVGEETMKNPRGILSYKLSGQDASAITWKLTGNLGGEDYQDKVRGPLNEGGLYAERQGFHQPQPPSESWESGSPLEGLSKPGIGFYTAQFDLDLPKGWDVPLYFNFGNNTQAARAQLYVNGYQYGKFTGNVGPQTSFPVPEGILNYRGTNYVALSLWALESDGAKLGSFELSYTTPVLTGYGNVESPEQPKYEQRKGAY

[6] = test system: Saccharomyces cerevisiae; assay: Inhibition of yeast alpha glucosidase at 1 mM using p-nitrophenyl glycopyranoside preincubated for 5 mins followed by substrate addition measured after 20 mins by visible absorption spectroscopic method relative to control; in short: as §1
[7] = test system: Oryza sativa; assay: Inhibition of rice alpha-glucosidase at 1 mM using p-nitrophenyl glycopyranoside preincubated for 5 mins followed by substrate addition measured after 20 mins by visible absorption spectroscopic method relative to control; in short: as §1
[8] = test system: Aspergillus niger; assay: Inhibition of Aspergillus niger amyloglucosidase at 1 mM using p-nitrophenyl glycopyranoside preincubated for 5 mins followed by substrate addition measured after 20 mins by visible absorption spectroscopic method relative to control; in short: as §1
[9] = test system: Prunus dulcis; assay: Inhibition of almond beta-glucosidase at 1 mM using p-nitrophenyl glycopyranoside preincubated for 5 mins followed by substrate addition measured after 20 mins by visible absorption spectroscopic method relative to control; in short: as §1
[10] = biological target: T2, Alpha-mannosidase (Canavalia ensiformis) (UniProt C0HJB3); assay: Inhibition of jack bean alpha-mannosidase at 1 mM using p-nitrophenyl glycopyranoside preincubated for 5 mins followed by substrate addition measured after 20 mins by visible absorption spectroscopic method relative to control; in short: as §1
T2 sequence (whole entry): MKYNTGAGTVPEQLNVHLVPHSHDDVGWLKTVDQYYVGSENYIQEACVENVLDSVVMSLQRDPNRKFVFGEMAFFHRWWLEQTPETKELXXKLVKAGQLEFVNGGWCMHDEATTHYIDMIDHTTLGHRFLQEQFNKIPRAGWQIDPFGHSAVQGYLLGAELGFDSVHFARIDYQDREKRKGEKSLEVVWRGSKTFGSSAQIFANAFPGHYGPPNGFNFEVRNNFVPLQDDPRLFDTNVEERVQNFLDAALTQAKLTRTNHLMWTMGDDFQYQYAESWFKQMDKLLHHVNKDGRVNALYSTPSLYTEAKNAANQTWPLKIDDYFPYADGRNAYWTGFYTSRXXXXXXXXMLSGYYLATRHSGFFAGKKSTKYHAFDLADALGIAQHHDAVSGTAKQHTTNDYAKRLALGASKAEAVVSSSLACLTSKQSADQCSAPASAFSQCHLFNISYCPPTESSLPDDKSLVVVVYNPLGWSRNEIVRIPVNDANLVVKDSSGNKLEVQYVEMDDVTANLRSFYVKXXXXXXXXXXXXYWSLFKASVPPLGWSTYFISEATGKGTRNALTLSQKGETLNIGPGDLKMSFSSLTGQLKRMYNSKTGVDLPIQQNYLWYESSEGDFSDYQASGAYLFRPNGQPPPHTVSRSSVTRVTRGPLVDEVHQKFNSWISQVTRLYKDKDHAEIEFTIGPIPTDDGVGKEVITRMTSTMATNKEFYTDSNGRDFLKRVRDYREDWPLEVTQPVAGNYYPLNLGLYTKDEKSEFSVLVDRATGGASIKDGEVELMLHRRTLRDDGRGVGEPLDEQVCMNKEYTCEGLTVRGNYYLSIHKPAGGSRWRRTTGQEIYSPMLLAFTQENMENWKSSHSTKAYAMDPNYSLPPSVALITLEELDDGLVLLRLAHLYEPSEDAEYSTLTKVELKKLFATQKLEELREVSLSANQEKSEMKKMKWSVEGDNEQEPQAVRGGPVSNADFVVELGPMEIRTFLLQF

[11] = test system: Cornu aspersum; assay: Inhibition of snail beta-mannosidase at 1 mM using p-nitrophenyl glycopyranoside preincubated for 5 mins followed by substrate addition measured after 20 mins by visible absorption spectroscopic method relative to control; in short: as §1
[12] = test system: Canavalia ensiformis; assay: Inhibition of jack bean beta-N-acetylglucosaminidase at 1 mM using p-nitrophenyl glycopyranoside preincubated for 5 mins followed by substrate addition measured after 20 mins by visible absorption spectroscopic method relative to control; in short: as §1

Alpha-galactosidase (Coffea arabica), sequence (Q42656 16-378 limits assumed): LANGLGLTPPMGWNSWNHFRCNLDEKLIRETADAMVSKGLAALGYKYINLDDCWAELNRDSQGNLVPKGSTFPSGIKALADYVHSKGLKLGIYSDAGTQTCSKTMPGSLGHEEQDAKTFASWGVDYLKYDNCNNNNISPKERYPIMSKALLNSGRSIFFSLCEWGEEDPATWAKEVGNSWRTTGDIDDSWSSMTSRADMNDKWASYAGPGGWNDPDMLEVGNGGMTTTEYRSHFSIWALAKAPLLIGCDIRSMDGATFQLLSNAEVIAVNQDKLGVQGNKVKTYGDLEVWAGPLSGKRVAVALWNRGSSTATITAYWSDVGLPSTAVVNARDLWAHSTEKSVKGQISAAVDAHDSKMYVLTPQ
Beta-galactosidase (Escherichia coli), sequence (Q8VNN2 whole entry, looked up): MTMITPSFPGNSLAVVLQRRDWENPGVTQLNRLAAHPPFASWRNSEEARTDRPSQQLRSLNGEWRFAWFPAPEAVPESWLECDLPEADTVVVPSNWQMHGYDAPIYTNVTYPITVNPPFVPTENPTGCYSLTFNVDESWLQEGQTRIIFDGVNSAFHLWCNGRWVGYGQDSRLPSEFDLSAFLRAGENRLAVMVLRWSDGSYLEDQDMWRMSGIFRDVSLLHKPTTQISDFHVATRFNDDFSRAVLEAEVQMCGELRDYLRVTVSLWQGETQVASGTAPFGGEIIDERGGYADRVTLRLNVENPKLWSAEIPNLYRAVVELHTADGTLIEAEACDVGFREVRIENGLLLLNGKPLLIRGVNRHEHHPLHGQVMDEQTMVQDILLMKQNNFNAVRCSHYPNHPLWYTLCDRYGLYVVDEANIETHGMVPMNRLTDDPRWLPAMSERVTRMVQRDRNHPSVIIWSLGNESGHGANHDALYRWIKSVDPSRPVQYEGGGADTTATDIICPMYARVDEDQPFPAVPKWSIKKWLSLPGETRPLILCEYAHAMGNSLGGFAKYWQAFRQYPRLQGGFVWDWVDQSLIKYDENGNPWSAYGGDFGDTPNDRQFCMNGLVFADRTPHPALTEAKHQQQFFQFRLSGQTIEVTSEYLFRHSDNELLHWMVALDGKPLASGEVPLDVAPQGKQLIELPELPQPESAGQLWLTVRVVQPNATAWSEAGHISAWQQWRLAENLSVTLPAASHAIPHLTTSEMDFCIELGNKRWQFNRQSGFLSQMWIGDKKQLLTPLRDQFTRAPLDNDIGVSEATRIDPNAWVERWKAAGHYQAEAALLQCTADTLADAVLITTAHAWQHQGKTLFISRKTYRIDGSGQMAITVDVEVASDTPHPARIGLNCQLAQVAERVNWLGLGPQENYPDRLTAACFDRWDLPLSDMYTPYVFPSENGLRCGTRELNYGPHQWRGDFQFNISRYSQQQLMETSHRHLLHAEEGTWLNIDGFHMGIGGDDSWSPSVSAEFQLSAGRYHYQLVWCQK

inhibition [1]: inactive | inhibition [2]: 84% | IC50 [3]: 168 µM | inhibition [4]: inactive | inhibition [5]: inactive | inhibition [6]: inactive | inhibition [7]: inactive | inhibition [8]: inactive | inhibition [9]: inactive | inhibition [10]: inactive | inhibition [11]: inactive | inhibition [12]: inactive
SMILES: O[C@@H]1[C@H](O)CN[C@@H]1c1cn(Cc2ccccc2)nn1

Source: ChEMBL document CHEMBL4190262, “Tuning of β-glucosidase and α-galactosidase inhibition by generation and in situ screening of a library of pyrrolidine-triazole hybrid molecules” (Eur J Med Chem, 2017)
